From ChEMBL document CHEMBL3286150, “Discovery of PF-5190457, a Potent, Selective, and Orally Bioavailable Ghrelin Receptor Inverse Agonist Clinical Candidate” (ACS Med Chem Lett, 2014)
Calls of active or inactive are those of the source. The rule behind the calls is not given here.

Columns and labels:
[1] = molecular target: T1, Muscarinic acetylcholine receptor M2 (Homo sapiens) (UniProt P08172); assay: Antagonist activity at muscarinic M2 receptor (unknown origin) expressed in CHO-K1 CHRM2 beta-arrestin cells assessed as inhibition of oxotremorine S-induced effect after 90 mins; assay type: cell-based
T1 sequence (whole entry): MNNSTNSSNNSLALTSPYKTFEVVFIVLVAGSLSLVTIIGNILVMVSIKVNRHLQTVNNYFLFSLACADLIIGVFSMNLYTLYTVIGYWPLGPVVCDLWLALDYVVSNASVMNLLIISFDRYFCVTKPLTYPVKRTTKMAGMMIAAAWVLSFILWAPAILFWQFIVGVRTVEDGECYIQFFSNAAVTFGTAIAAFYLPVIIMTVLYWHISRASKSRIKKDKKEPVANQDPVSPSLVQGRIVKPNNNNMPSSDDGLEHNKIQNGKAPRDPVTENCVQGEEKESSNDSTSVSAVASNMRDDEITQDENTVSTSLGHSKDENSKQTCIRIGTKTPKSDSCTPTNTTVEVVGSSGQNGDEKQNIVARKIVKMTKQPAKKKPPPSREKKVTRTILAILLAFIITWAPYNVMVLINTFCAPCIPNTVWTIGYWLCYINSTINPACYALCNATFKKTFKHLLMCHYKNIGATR
Method in brief: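 Antagonist mode in a β-arrestin PathHunter format. Kb was determined in the presence of an EC80 concentration of the agonist oxotremorine.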

[2] = Apparent intrinsic clearance in human liver microsomes; assay type: ADME; details: read-out: CLH
Method in brief: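 Apparent intrinsic clearance in human liver microsomes, expressed as mL/min/kg. Values are uncorrected for fraction unbound.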

[3] = Apparent permeability of the compound in MDCK2 cells; assay type: ADME, cell-based, Canis lupus familiaris, MDCK-II; details: dog, mdck
Method in brief: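 Passive permeability (Papp, 10–6 cm/s) measured in low-efflux MDCKII cells.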

MDCK = assay: Efflux ratio of permeability from basolateral to apical over apical to basolateral side in MDCK cells expressing human MDR1; details: dog
[4] = molecular target: T2, Alpha-2C adrenergic receptor (Homo sapiens) (UniProt P18825); assay: Activity at adrenergic alpha2C receptor (unknown origin) at 10 uM
T2 sequence (whole entry): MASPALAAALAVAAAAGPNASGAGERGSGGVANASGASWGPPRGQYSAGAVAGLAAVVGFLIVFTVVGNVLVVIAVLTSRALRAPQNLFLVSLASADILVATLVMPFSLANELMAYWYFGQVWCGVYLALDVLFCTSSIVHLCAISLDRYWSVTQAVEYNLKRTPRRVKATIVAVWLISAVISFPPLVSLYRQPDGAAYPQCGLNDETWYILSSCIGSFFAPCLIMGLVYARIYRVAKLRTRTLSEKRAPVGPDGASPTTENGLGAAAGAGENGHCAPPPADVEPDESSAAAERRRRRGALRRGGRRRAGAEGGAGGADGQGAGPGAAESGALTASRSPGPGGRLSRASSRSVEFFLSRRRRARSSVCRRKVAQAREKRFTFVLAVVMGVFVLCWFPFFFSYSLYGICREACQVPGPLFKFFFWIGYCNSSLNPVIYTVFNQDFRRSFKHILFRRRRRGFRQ

[5] = molecular target: T3, Alpha-2A adrenergic receptor (Homo sapiens) (UniProt P08913); assay: Activity at adrenergic alpha2A receptor (unknown origin) at 10 uM
T3 sequence (whole entry): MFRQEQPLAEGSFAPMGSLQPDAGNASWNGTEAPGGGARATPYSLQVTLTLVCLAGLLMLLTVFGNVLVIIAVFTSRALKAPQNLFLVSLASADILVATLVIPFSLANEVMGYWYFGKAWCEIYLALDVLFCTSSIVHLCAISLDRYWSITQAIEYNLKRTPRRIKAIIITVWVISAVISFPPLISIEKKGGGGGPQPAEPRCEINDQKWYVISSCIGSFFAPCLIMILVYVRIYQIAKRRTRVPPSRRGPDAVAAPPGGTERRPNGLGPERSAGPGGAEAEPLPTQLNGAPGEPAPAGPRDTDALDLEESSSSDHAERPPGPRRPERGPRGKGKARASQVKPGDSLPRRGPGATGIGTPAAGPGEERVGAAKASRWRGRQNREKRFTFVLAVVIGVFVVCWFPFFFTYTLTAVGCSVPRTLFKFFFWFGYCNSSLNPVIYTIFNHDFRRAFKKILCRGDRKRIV

[6] = molecular target: D(2) dopamine receptor (Homo sapiens) (UniProt P14416); assay: Activity at dopamine D2S receptor (unknown origin) at 10 uM
[7] = molecular target: D(3) dopamine receptor (Homo sapiens) (UniProt P35462); assay: Activity at dopamine D3 receptor (unknown origin) at 10 uM
[8] = molecular target: T4, D(4) dopamine receptor (Homo sapiens) (UniProt P21917); assay: Activity at dopamine D4 receptor (unknown origin) at 10 uM
T4 sequence (whole entry): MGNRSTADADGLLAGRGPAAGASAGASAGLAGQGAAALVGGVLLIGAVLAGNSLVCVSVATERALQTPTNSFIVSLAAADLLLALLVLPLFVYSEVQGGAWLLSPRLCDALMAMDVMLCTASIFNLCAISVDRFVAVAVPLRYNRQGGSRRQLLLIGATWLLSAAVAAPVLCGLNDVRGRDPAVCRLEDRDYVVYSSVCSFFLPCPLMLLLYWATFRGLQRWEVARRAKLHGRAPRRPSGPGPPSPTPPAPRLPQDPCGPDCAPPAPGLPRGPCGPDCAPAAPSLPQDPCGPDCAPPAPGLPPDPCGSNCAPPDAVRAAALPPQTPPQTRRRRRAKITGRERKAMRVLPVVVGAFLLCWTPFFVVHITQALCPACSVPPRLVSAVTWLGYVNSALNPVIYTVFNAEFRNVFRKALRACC

[9] = molecular target: Histamine H1 receptor (Homo sapiens) (UniProt P35367); assay: Activity at histamine H1 receptor (unknown origin) at 10 uM
[10] = molecular target: T5, Growth hormone secretagogue receptor type 1 (Homo sapiens, UniProt Q92847); assay: Displacement of [125I]ghrelin from human ghrelin receptor expressed in HEK293 cells after 8 hrs by scintillation proximity assay; assay type: cell-based
Method in brief: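 Human ghrelin receptor binding measured by scintillation proximity assay. Values are geometric means of at least 3 measurements, unless noted otherwise.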

[11] = molecular target: T5, Growth hormone secretagogue receptor type 1; assay: Inverse agonist activity at human ghrelin receptor expressed in HEK293 cells assessed as inhibition of ghrelin-induced europium-labeled GTP-gamma-S binding by DELFIA; assay type: cell-based
Method in brief: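 GTP-γ-S functional assay run in agonist/antagonist/inverse-agonist mode. Minimum percent effect is reported, with negative values denoting inverse agonism. Values are geometric means ± standard error of ≥3 measurements unless noted.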

Homo sapiens = organism: Homo sapiens; assay: Selectivity ratio of pKb for muscarinic M2 receptor (unknown origin) expressed in CHO-K1 CHRM2 beta-arrestin cells to Ki for human ghrelin receptor expressed; assay type: cell-based
Method in brief: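 Ratio of the M2 Kb (β-arrestin PathHunter antagonist format, EC80 oxotremorine) over the human ghrelin receptor functional Ki (GTP-γ-S assay).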

[12] = molecular target: Voltage-gated inwardly rectifying potassium channel KCNH2 (Homo sapiens, UniProt Q12809); assay: Inhibition of human ERG
[13] = molecular target: T6, 5-hydroxytryptamine receptor 2B (Homo sapiens, UniProt P41595); assay: Inhibition of 5HT2B receptor (unknown origin)
[14] = molecular target: T6, 5-hydroxytryptamine receptor 2B; assay: Agonist activity at 5HT2B receptor (unknown origin)
[15] = molecular target: T6, 5-hydroxytryptamine receptor 2B; assay: Antagonist activity at 5HT2B receptor (unknown origin)
[16] = Oral absorption in portal vein cannulated rat at 10 mg/kg, po; assay type: ADME, organism-based; set-up: dose 10 mg/kg, route oral; details: in vivo

T6 sequence (P41595 whole entry): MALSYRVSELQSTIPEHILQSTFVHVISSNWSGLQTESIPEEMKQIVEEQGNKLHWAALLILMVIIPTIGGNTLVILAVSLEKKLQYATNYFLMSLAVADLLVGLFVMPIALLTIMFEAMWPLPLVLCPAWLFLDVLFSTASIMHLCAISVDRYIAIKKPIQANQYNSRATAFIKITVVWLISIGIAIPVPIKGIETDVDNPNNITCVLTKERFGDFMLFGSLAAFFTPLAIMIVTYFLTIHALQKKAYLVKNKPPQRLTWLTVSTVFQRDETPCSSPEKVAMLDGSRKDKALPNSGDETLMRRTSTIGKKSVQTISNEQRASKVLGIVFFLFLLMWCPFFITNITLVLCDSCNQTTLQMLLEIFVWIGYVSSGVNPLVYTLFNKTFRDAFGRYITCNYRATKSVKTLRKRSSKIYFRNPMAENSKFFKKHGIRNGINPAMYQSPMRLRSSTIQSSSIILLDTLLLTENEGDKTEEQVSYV
T5 sequence (Q92847 whole entry): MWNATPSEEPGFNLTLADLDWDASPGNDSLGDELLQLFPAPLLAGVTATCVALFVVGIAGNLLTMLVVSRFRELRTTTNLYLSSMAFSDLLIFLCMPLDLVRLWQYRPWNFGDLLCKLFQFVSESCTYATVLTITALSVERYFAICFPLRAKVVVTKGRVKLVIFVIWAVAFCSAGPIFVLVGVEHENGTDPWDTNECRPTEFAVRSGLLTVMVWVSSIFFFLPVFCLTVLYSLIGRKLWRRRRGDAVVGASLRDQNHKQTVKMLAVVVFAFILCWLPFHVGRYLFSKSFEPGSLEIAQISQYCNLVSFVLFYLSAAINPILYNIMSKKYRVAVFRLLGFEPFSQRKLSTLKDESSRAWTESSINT
D(2) dopamine receptor (Homo sapiens), sequence (P14416 whole entry): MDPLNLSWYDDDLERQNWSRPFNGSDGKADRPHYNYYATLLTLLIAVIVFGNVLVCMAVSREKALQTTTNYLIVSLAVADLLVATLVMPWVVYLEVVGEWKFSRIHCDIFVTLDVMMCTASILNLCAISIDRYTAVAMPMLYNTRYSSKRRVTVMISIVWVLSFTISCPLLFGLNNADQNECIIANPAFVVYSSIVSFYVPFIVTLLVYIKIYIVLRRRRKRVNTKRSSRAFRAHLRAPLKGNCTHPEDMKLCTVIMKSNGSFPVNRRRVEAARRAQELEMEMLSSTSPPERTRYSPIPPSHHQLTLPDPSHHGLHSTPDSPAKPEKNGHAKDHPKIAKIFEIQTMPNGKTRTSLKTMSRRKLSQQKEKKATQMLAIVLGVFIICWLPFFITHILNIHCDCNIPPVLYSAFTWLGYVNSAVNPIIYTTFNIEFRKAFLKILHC
Histamine H1 receptor (Homo sapiens), sequence (P35367 whole entry): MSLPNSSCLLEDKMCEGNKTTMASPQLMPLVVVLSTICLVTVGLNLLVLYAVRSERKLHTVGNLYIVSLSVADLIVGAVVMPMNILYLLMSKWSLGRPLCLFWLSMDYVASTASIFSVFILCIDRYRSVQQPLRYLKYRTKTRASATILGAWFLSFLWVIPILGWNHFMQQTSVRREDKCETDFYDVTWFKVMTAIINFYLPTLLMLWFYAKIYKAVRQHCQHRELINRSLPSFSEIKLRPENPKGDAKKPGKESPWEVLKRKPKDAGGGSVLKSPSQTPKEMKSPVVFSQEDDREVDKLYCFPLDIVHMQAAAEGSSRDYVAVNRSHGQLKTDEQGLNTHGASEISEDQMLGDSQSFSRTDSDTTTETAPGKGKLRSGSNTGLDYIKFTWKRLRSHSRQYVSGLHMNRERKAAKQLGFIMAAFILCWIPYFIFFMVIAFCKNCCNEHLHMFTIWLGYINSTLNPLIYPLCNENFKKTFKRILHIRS
Voltage-gated inwardly rectifying potassium channel KCNH2, sequence (Q12809 whole entry): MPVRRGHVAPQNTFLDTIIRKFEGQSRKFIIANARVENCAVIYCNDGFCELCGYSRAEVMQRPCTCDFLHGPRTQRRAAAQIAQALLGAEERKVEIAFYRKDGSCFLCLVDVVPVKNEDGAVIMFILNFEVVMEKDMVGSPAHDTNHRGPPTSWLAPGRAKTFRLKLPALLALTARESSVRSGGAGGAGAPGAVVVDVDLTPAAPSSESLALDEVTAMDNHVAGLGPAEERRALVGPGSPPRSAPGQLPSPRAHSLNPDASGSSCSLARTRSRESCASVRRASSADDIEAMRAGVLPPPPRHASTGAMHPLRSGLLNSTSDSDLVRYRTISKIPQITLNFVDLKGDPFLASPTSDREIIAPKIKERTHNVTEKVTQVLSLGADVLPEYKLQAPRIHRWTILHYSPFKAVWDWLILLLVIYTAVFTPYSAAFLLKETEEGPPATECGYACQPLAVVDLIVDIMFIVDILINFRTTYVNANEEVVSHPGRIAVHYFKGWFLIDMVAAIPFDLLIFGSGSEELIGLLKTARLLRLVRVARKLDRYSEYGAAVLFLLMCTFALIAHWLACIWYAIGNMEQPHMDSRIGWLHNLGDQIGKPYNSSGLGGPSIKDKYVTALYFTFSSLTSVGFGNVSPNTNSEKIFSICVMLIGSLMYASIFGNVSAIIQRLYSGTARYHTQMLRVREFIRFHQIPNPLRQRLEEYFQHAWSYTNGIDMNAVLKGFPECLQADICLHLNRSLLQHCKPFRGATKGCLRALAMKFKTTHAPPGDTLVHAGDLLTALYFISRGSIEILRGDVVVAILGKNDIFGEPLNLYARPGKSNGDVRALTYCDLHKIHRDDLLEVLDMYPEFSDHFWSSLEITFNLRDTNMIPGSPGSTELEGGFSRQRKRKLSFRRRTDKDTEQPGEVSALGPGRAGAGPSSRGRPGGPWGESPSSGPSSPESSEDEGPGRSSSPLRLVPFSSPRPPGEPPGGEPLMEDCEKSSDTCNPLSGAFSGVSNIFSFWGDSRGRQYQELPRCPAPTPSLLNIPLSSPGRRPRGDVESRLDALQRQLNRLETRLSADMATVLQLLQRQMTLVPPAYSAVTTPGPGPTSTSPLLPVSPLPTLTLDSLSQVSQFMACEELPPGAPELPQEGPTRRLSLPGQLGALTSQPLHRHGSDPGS
D(3) dopamine receptor (Homo sapiens), sequence (P35462 whole entry): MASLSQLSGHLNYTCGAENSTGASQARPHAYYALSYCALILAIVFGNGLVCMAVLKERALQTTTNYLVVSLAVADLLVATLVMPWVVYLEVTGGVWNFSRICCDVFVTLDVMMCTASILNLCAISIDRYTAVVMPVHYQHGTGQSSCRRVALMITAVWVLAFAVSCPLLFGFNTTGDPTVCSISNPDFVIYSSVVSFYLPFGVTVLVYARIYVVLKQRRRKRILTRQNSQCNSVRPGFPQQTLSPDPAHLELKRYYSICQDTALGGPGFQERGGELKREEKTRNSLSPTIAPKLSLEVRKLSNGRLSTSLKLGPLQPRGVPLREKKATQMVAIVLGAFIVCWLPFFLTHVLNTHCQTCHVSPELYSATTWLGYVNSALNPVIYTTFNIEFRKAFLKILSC

Row | Structure (SMILES) | pKb [1] | CLint scaled [2] | Papp [3] | Ratio (MDCK) | Ki [11] | Ratio (Homo sapiens) | further results
1 | COc1ccc(CC(=O)N2CCC3(CC2)CN([C@@H]2CCc4cc(-c5ccncn5)ccc42)C3)nc1 | 6.08 | 82 mL/min/kg | 15 ×10⁻⁶ cm/s | 5.4 | – | – | –
2 | COc1ccc(CC(=O)N2CCC3(CC2)CN([C@@H]2CCc4cc(-c5cc(C)ncn5)ccc42)C3)nc1 | 5.66 | – | – | – | – | – | –
3 | COc1ccc(CC(=O)N2CCC3(CC2)CN([C@@H]2CCc4cc(-c5ncccn5)ccc42)C3)cc1 | 5.94 | – | – | – | – | – | Activity [4]: Active; Activity [5]: Active; Activity [6]: Active; Activity [7]: Active; Activity [8]: Active; Activity [9]: Active
4 | Cc1cc(-c2ccc3c(c2)CC[C@H]3N2CC3(CCN(C(=O)Cc4cn5cc(C)sc5n4)CC3)C2)ncn1 [PF-5190457] | 5.71 | 21 mL/min/kg | 5 ×10⁻⁶ cm/s | 7.2 | 6.61 nM | 266 | Ki [10]: 6.61 nM; IC50 [12]: 6.9 µM; IC50 [13]: 3.7 µM; Activity [14]: inactive; inhibition [15]: inactive; Fa [16]: 100%
5 | COc1ccc(CC(=O)N2CCC3(CC2)CN([C@@H]2CCc4cc(-c5ncccn5)ccc42)C3)nc1 | 6.18 | – | – | – | 25.1 nM | – | –
6 | Cc1cn2cc(CC(=O)N3CCC4(CC3)CN([C@@H]3CCc5cc(-c6ccc(C(N)=O)nc6)ccc53)C4)nc2s1 | 6.48 | – | – | > 18.2 | – | – | –
7 | Cc1cn2cc(CC(=O)N3CCC4(CC3)CN([C@@H]3CCc5cc(-c6ncccn6)ccc53)C4)nc2s1 | 6.41 | 18 mL/min/kg | 11 ×10⁻⁶ cm/s | 5.4 | 6.61 nM | 47 | Ki [10]: 4.57 nM
8 | COc1ccc(CC(=O)N2CCC3(CC2)CN([C@@H]2CCc4cc(-c5ncc(C)cn5)ccc42)C3)nc1 | 5.86 | – | – | – | 85.1 nM | – | –
9 | COc1ccc(CC(=O)N2CCC3(CC2)CN([C@@H]2CCc4cc(-c5nccc(C)n5)ccc42)C3)nc1 | 6.09 | 17 mL/min/kg | 10 ×10⁻⁶ cm/s | 3.7 | 50.1 nM | 20 | –
